# Rpn11 block: Rpn11 (PSMD14) deubiquitinase inhibitors, primary screen, biochemical, fluorescence polarization, uHTS; 26S proteasome non-ATPase regulatory subunit 14 (Homo sapiens), O00487; 360,000 tested, 0.59% active; inhibition, % at 20 µM; human 26S proteasome, Ub4-pepOG fluorescence polarization; 20S core pre-blocked with epoxomicin;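 active means inhibition at 20 µM, scaled to each plate's controls, above about 33%, limit read from the data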
# Target sequence (O00487 whole entry, looked up): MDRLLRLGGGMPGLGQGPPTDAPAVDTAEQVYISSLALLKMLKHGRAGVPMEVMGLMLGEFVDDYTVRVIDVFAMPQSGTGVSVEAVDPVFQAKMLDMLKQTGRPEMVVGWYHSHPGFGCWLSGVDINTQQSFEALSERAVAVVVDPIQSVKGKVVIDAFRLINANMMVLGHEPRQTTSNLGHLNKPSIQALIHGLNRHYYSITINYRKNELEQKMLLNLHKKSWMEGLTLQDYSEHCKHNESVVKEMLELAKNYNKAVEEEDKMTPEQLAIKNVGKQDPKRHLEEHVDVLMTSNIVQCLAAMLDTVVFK
# Myeloid diff MLP: induction of myeloid progenitor differentiation, primary screen, cell-based, flow cytometry, MLPCN library; calls only at 10 µM; ER-HoxA9 myeloid progenitors, lysozyme-GFP differentiation; 360,000 tested, 1% active;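 active means normalized GFP-positive differentiation at or above the plate's own cutoff, the solvent-only control mean plus 3 SD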;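 further: cells exposed to compound for four days before flow analysis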
# TPT1 inhibitor: Candida albicans TPT1 enzyme inhibitors, primary screen, biochemical, fluorescence polarization | 300,000 tested, 0.81% active | AID 1962, 2009 | recombinant caTPT1, FP RNA substrate dephosphorylation | inhibition, % at 5 µM;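 active means inhibition above the mean of all tested compounds plus 3 SD, set per screening campaign, cut at about 24% in these data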;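 further: plate controls were DMSO alone for no effect and ferristatin control at 100 nM for full effect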
# HNF4A DNA FP: change in binding of human HNF4A to DNA, primary screen, biochemical, fluorescence polarization, FITC-DNA; Hepatocyte nuclear factor 4-alpha (Homo sapiens), P41235; 1 h; activity change, % at 10 µM; 360,000 tested, 0.3% active; AID 1224865, 2016; in the data active means activity change above about 30%, passing the limit was not always enough
# CSN deneddyl inh: inhibitors of CSN-mediated cullin deneddylation, primary screen, biochemical, fluorescence polarization, uHTS. inhibition, % at 12.5 µM. 360,000 tested, 0.38% active. AID 651999, 2013. COP9 signalosome complex subunit 5 (Homo sapiens), Q92905. Purified CSN, SCF-Nedd8-OG deneddylation;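 active means pattern-corrected inhibition above about 35%, with an unprinted fluorescence ratio check between 0.5 and 1.5, limit read from the data, passing the limit was not always enough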;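 further: 0% = enzyme with substrate and 100% = substrate without enzyme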
#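 Assay system: purified human Csn5 enzyme expressed in HEK293T cells; measure: % inhibition; also added: SCFSkp2-Nedd8OG substrate at 10 nM final; technique: fluorescence polarization; times: reaction 90 min, room temperature; medium: Tris buffer pH 7.5, NaCl, DTT, Tween-20, trehalose, ovalbumin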
# Starred values were filed as active, the others as inactive; i = inactive; ? = inconclusive; / = no result shown; + = active, no number. The list is not random: actives were taken first. Their share in the collection is about 2.3%.
SMILES,Rpn11 block,Myeloid diff MLP,TPT1 inhibitor,HNF4A DNA FP,CSN deneddyl inh
C=CC[C@@H](CC(=O)N[C@H](CO)Cc1ccccc1)C(=O)NC[C@H](OC(=O)[C@@H](CC=C)Cc1ccc(F)cc1)c1ccccc1,3,?,/,-3,7
CCOC(=O)C1CCN(S(=O)(=O)c2c(C)n[nH]c2C)CC1,-2,i,-1,-1,4
O=C(CSc1ccccc1)N1CCN(S(=O)(=O)c2ccccc2F)CC1,-4,+,0,-3,6
Cc1nnc(N2C(=O)C(O)=C(C(=O)c3ccco3)C2c2ccc(C(C)(C)C)cc2)s1 (stereo unspecified),-6,+,2,-10,-3
Cc1ccc(S(=O)(=O)N2CCN(C3CC(=O)N(CCc4ccccc4)C3=O)CC2)cc1C (stereo unspecified),12,i,2,61*,0
COc1cc(/C=N/NC(=O)c2cc(-c3cccn3C)n[nH]2)cc(OC)c1OC,-4,i,-1,-2,9
Nc1ccc(N2CCCC2)c(S(=O)(=O)Nc2cccc(C(F)(F)F)c2)c1,11,+,/,5,0
CCc1ccc(N=C2NC(=O)/C(=C/c3cc(OC)c(O)c(OC)c3)S2)cc1,/,i,/,14,30
Cc1ccc(C(=O)NC(=S)/C=C2\N(C)c3ccccc3C2(C)C)cc1,32,+,10,13,28
O=C(C=Cc1ccccc1)c1ccc([N+](=O)[O-])cc1,-1,i,/,5,3
O=C(O)c1cccc(Cn2c(Cl)c(/C=N/NC(=O)c3ccccc3Cl)sc2=O)c1,-3,i,0,-1,-3
O=C(Nc1ccccc1N1CCCC1)c1ccc([N+](=O)[O-])o1,0,+,2,-2,1
O=C(CNc1cccc([N+](=O)[O-])c1)N/N=C/c1ccc([N+](=O)[O-])o1,2,+,-1,-1,-1
S=c1nc(Cc2ccccc2)[nH]c2ccccc12,7,+,0,0,-1
C[C@H](NC(=O)C[C@@H]1C=C[C@@H](NC(=O)CN2CCOCC2)[C@@H](CO)O1)c1ccccc1,/,i,/,-1,0
Cc1ccc(C(=O)N2CCC(C(=O)Nc3cccc([N+](=O)[O-])c3)CC2)cc1,-3,i,-4,2,2
CCOc1ccc2ccccc2c1C1NC(=O)NC(C)=C1C(=O)OCCOC (stereo unspecified),-2,i,-4,2,4
CCOC(=O)C1(CC2CCCCO2)CCN(C(=O)Nc2ccc(C(=O)OC)cc2)CC1 (stereo unspecified),2,i,-1,-1,3
O=C(NCCCCCCCN1CCCCCCC1)C(C1CCCCC1)C1CCCCC1,-23,/,/,24,55*
Cc1ccc(-n2nc3c([n+]2[O-])CCc2c-3no[n+]2[O-])cc1,-5,+,-1,3,1
O=S1(=O)CC(N2CC=CC2)CN1Cc1ccc(F)cc1 (stereo unspecified),-8,i,/,1,-9
CC1CCN(Cc2c(C(=O)O)nnn2-c2nonc2N)CC1,-5,i,2,-3,5
CC1C/C(=C/c2ccncc2)C(=O)/C(=C/c2ccncc2)C1 (stereo unspecified),12,i,3,0,18
O=C(O)C1C(=O)NCC1c1ccccc1 (stereo unspecified),9,i,-2,-1,-5
Cc1cc(/C=N\NC(=O)CC(=O)NC2CCCCC2)c(C)n1-c1cccc(Cl)c1Cl,-4,i,-1,1,-7
SMILES,Rpn11 block,Myeloid diff MLP,TPT1 inhibitor,HNF4A DNA FP,CSN deneddyl inh
O=C(O)c1ccc(-c2sc(Nc3ccccc3)n[n+]2-c2ccc(F)cc2)cc1,-3,i,1,1,-6
c1ccc2oc(-c3ccn[nH]3)cc2c1,-2,i,2,3,79
COc1ccc(CCN2Cc3c(N)cccc3C2=O)cc1OC,1,i,-1,4,-3
Cc1cccc(C)c1NC(=O)C(c1cc2ccccc2o1)N1CCN(C)CC1 (stereo unspecified),/,i,/,0,2
COCCn1c(SCC(=O)Nc2ccc3c(c2)OCCO3)nc2c(c1=O)SC(C)C2 (stereo unspecified),-1,+,3,-2,-5
COC(=O)CCCn1cc(CN2CC(N3CCN(CCN(C)C)CC3)CS2(=O)=O)nn1 (stereo unspecified),/,i,/,-3,-5
Cc1ccc(N2CC(C(=O)OCC(=O)Nc3cc(C)on3)CC2=O)c(C)c1 (stereo unspecified),-4,+,1,-2,2
C#CCSc1n[nH]c(-c2ccco2)n1,0,+,2,3,-3
O=C(NCCN1CCCCC1)c1cccc2c1C(=O)c1ccc(N3CCCC3)cc1S2(=O)=O,/,+,/,61,33
CCCN1CCc2c(sc3nc(SC)n(-c4ccccc4)c(=O)c23)C1,8,/,19,3,7
CCOc1cc(C=O)cc(Cl)c1OCC(N)=O,6,i,-6,5,0
COc1ccccc1NC(=O)CSc1ccc(-c2ccccn2)nn1,9,i,-1,-1,-1
COc1ccc(CNc2nc3ccc(C)cc3s2)c(OC)c1OC,5,i,1,-3,-2
CCOC(=O)Cc1csc(SCC(=O)Nc2sc3c(c2C(N)=O)CCC3)n1,9,i,18,-15,37*
CN(C)CCn1c(SCc2ccccc2C#N)nc2c(sc3ccccc32)c1=O,15,i,7,8,2
COc1ccc(CNC(=O)C[C@@H]2C=C[C@@H](NS(=O)(=O)c3cccc(OC)c3)[C@@H](CO)O2)cc1,/,i,/,2,-3
Cc1ccc(O)c(C=Nc2cc(C)ccc2O)c1,12,+,0,4,10
CCOc1ccc2ccccc2c1C(=O)N1CCN(c2ccccc2)CC1,-15,+,-3,2,-8
CC1=C(C(=O)N2CCCCCC2)CC(CC(=O)NC2CCCC2)C(=O)N1Cc1ccc(C(C)(C)C)cc1 (stereo unspecified),/,i,/,-7,-4
O=C1c2ccccc2C(=O)c2c(/C=C/N3CCCCC3)ccnc21,-32,+,/,-12,-10
c1ccc2c(c1)CC1(CCCCC1)n1nnnc1-2,-6,+,0,-1,0
